Experimental data gathered from unrelated publications.
Compare with care: the assays were run in different laboratories. ≈ marks a conversion by molar mass, not a printed value.

Compound | target or system | test | system | conditions | measurement | value
NCCCCC(=O)Nc1ccccc1/N=c1\cc(-c2ccc3c(c2)OCO3)oc2ccccc12 | MDA-MB-468 | cell growth or viability, CCK-8 |  | 1 µM | inhibition | -0.27%
OCc1ccc(-c2nn(Cc3ccncc3)c3cccnc23)o1 | RBE | cell growth or viability, ATP luminescence |  |  | IC50 | 8710 nM
CN(C)CCNC(=O)c1ccc(-c2nc3ccc4[nH]ncc4c3c3c2CCCCC3)nc1 | MV4-11 | cell growth or viability, resazurin |  | 72 h | GI50 | 236 nM
NCCC(=O)Nc1ccccc1/N=c1\cc(-c2ccc3nc(N)oc3c2)oc2ccc(F)cc12 | MDA-MB-468 | cell growth or viability, CCK-8 |  | 1 µM | inhibition | 59.8%
CCCS(=O)(=O)Oc1ccc(C=NNC(=O)CSc2nc3c(C)cccc3c(=O)n2-c2ccccc2)cc1 | Staphylococcus aureus | microbial growth, well diffusion | MRSA | 20 µg/mL | inhibition zone | 2 mm
CN(C)CCNC(=O)c1ccc(-c2nc3ccc4[nH]ncc4c3c3c2CCCCC3)c(F)c1 | MV4-11 | cell growth or viability, resazurin |  | 72 h | GI50 | 11 nM
O=C(O)c1cn(C2CC2)c2cc(N3CCNCC3)c(F)cc2c1=O | Escherichia coli | microbial growth, well diffusion | ATCC25922 | 100 µg/mL | inhibition zone | 35 mm
CN(C)CCNC(=O)c1ccc(-c2nc3ccc4[nH]ncc4c3c3c2CC3)cc1 | MV4-11 | cell growth or viability, resazurin |  | 72 h | GI50 | 1300 nM
CC(=O)NC[C@H]1CN(c2ccc(N3CCOCC3)c(F)c2)C(=O)O1 | Staphylococcus aureus | microbial growth, agar dilution | ATCC29213 |  | MIC | 2 µg/mL (≈ 5.93 µM)
CCN(Cc1ccc(F)cc1)c1ccc(CO)c(Cl)c1 | RBE | cell growth or viability, ATP luminescence |  | 46 µM, 72 h | inhibition | 53%
CC(C)(C)[C@H](N)C(=O)Nc1ccccc1/N=c1\cc(-c2ccc3c(c2)OCO3)oc2ccccc12 | MDA-MB-468 | cell growth or viability, CCK-8 |  | 1 µM | inhibition | -1.02%
COCc1ccc(-c2nn(Cc3ccccc3)c3ccccc23)o1 | RBE | cell growth or viability, ATP luminescence |  | 46 µM, 72 h | inhibition | 49%
C[C@H](N)C(=O)Nc1ccccc1/N=c1\cc(-c2ccc3c(c2)OCCO3)oc2c(N)cccc12 | MDA-MB-468 | cell growth or viability, CCK-8 |  | 1 µM | inhibition | 2.63%
Cc1n[nH]c2ccc3nc(-c4ccc(C(=O)NCCN(C)C)cc4F)c4c(c3c12)CCCC4 | MV4-11 | cell growth or viability, resazurin |  | 72 h | GI50 | 27 nM
Cc1ccccc1Cn1nc(-c2ccc(CO)o2)c2ccccc21 | RBE | cell growth or viability, ATP luminescence |  | 46 µM, 72 h | inhibition | 61%
